Positions of bridges follow the written chain, without caps; N, C: chain ends. Residues, ends and D or L forms follow the SMILES beside them. Chains are numbered I, II in the order given.
Key:
[1] = Biodistribution in Staphylococcus aureus infected Swiss mouse thigh muscle at 2 to 5 MBq, iv administered as [99m]technetium-radiolabeled peptide by scintigraphic imaging; type: ADME, organism-based, Muscle tissue; details: in vivo
In short: (§1)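 Mice carry a thigh-muscle infection from 0.1 ml saline containing 0.5 to 2.0 × 10^7 CFU S. aureus. Peptides labelled with 99mTc (2 to 5 MBq) are injected intravenously and tracked by scintigraphic imaging. Radioactivity in bladder, kidneys, spleen, liver and infected muscle is given as % of injected dose, mean ± SD.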

Staphylococcus aureus [2] = assay: Bactericidal activity against Staphylococcus aureus ATCC 25923 infected iv dosed Swiss mouse assessed per gram of infected soft tissue after 24 hrs; type: functional
In short: (§2)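 Mice infected with 0.1 ml saline containing 0.5 to 2.0 × 10^7 CFU. After 18 h, various peptide amounts given intravenously. Mice kept another 24 h, then sacrificed and viable bacteria counted. LC50 = μmol/g infected tissue cutting viable counts by 50% versus untreated mice. Means from at least three animals per peptide concentration.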

Liver = assay: Biodistribution in Swiss mouse liver at 2 to 5 MBq, iv administered as [99m]technetium-radiolabeled peptide by scintigraphic imaging; type: ADME, organism-based; details: in vivo; in short: as §1
[3] = Ratio of drug level in infected thigh muscle to contralateral noninfected thigh muscle in Staphylococcus aureus […] infected Swiss mouse administered as [99m]technetium-radiolabeled peptide; type: ADME, tissue-based; details: in vivo
In short: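 Thighs are infected with 0.5 to 2.0 × 10^7 CFU S. aureus in 0.1 ml saline, and 99mTc-labelled peptide is given intravenously. Scintigraphic imaging compares radioactivity in the infected thigh muscle (target) with the contralateral noninfected thigh muscle (nontarget). The T/NT ratio is determined at several intervals after injection.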

Mus musculus = assay: Metabolic stability in Swiss mouse at 2 to 5 MBq, iv administered as [99m]technetium-radiolabeled peptide by scintigraphic imaging; type: ADME, organism-based; details: in vivo
In short: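 After intravenous injection of 99mTc-labelled peptide (2 to 5 MBq) into thigh-infected mice, scintigraphic imaging follows clearance from the circulation. The value is the biological half-life in minutes, mean ± SD.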

Staphylococcus aureus [4] = assay: Bactericidal activity against Staphylococcus aureus ATCC 25923 after 2 hrs; type: functional; details: ATCC 25923, 2 h
In short: (§3)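 1 × 10^6/ml bacteria in phosphate buffer with 1% (wt/vol) tryptic soybean broth exposed to various peptide amounts, 2 h at 37°C. Viable counts on DST plates. LC50 = concentration (μM) cutting viable bacteria by 50% versus no-peptide incubations. Means from at least three independent experiments.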

[5] = Ratio of drug level in infected thigh muscle to contralateral noninfected thigh muscle in multidrug-resistant Staphylococcus aureus 2141 infected Swiss mouse administered as [99m]technetium-radiolabeled peptide; type: ADME, tissue-based; details: in vivo
In short: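 99mTc-labelled peptides (2 to 5 MBq) injected intravenously into infected mice. Scintigraphic imaging at intervals. Ratio = accumulation in infected thigh muscle (target) over contralateral noninfected thigh muscle (nontarget).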

[6] = Biodistribution in Swiss mouse urinary bladder at 2 to 5 MBq, iv administered as [99m]technetium-radiolabeled peptide by scintigraphic imaging; type: ADME, organism-based; details: in vivo; in short: as §1
Kidney = assay: Biodistribution in Swiss mouse kidney at 2 to 5 MBq, iv administered as [99m]technetium-radiolabeled peptide by scintigraphic imaging; type: ADME, organism-based; details: in vivo; in short: as §1
Staphylococcus aureus [7] = assay: Bactericidal activity against multidrug-resistant Staphylococcus aureus 2141 isolate infected iv dosed Swiss mouse assessed per gram of infected soft tissue after 24 hrs; type: functional; in short: as §2
Staphylococcus aureus [8] = assay: Bactericidal activity against multidrug-resistant Staphylococcus aureus 2141 isolate after 2 hrs; type: functional; in short: as §3
Spleen = assay: Biodistribution in Swiss mouse spleen at 2 to 5 MBq, iv administered as [99m]technetium-radiolabeled peptide by scintigraphic imaging; type: ADME, organism-based; details: in vivo; in short: as §1

Compound	Drug uptake [1]	LC50 (Staphylococcus aureus [2])	Drug uptake (Liver)	Ratio [3]	t1/2 (Mus musculus)	LC50 (Staphylococcus aureus [4])	Ratio [5]	Drug uptake [6]	Drug uptake (Kidney)	LC50 (Staphylococcus aureus [7])	LC50 (Staphylococcus aureus [8])	Drug uptake (Spleen)
N=C(N)NCCC[C@H](NC(=O)[C@H](Cc1cnc[nH]1)NC(=O)[C@H](CO)NC(=O)[C@H](Cc1cnc[nH]1)NC(=O)[C@H](Cc1cnc[nH]1)NC(=O)[C@H](CCCCN)NC(=O)[C@H](CCC(=O)O)NC(=O)[C@H](Cc1cnc[nH]1)NC(=O)[C@H](Cc1ccccc1)NC(=O)[C@H](CCCCN)NC(=O)[C@H](CCCNC(=N)N)NC(=O)[C@@H](N)CCCCN)C(=O)NCC(=O)N[C@@H](Cc1ccc(O)cc1)C(=O)O (H-KRKFHEKHHSHRGY-OH)	0.4 %ID	2 µmol/g	9.4 %ID	3.5	17.7 min	35 µM	1.8	30.7 %ID	21 %ID	1 µmol/g	112 µM	2.1 %ID
N=C(N)NCCC[C@H](NC(=O)[C@H](Cc1cnc[nH]1)NC(=O)[C@H](CO)NC(=O)[C@H](Cc1cnc[nH]1)NC(=O)[C@H](Cc1cnc[nH]1)NC(=O)[C@H](CCCCN)NC(=O)[C@H](CCC(=O)O)NC(=O)[C@H](Cc1cnc[nH]1)NC(=O)[C@H](Cc1ccccc1)NC(=O)[C@H](CCCCN)NC(=O)[C@H](CCCNC(=N)N)NC(=O)[C@@H](N)CCCCN)C(=O)NCC(=O)N[C@@H](Cc1ccc(O)cc1)C(=O)NCCCC[C@H](NC(=O)[C@H](Cc1ccc(O)cc1)NC(=O)CNC(=O)[C@H](CCCNC(=N)N)NC(=O)[C@H](Cc1cnc[nH]1)NC(=O)[C@H](CO)NC(=O)[C@H](Cc1cnc[nH]1)NC(=O)[C@H](Cc1cnc[nH]1)NC(=O)[C@H](CCCCN)NC(=O)[C@H](CCC(=O)O)NC(=O)[C@H](Cc1cnc[nH]1)NC(=O)[C@H](Cc1ccccc1)NC(=O)[C@H](CCCCN)NC(=O)[C@H](CCCNC(=N)N)NC(=O)[C@@H](N)CCCCN)C(N)=O (I: H-KRKFHEKHHSHRGYK-NH2 / II: H-KRKFHEKHHSHRGY; amide I:15-II:C)	0.5 %ID	1.5 µmol/g	9 %ID	4.4	8.6 min	8.4 µM	1.8	26.8 %ID	10.5 %ID	2 µmol/g	8.2 µM	3.2 %ID
